# Measured values: ChEMBL document CHEMBL1144800, “Synthesis and antimicrobial properties of monensin A esters” (2008)
# Calls of active or inactive are those of the source. No cut-off for these calls is given here.
# Experiments:
# [1] = system: Pseudomonas aeruginosa; assay: Antibacterial activity against Pseudomonas aeruginosa ATCC 15442 at 400 ug/disc after 18 hrs by disc diffusion assay; type: functional, organism-based
# Procedure, shortened: (§1)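 Disc diffusion on Mueller–Hinton II agar per CLSI guidelines. Compound in ethanol applied to 9 mm filter paper discs at 400 µg per disc, then dried and placed on the agar surface. Growth inhibition zone diameter read after 18 h at 35 °C.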
# [2] = system: Bacillus cereus; assay: Antibacterial activity against Bacillus cereus ATCC 11778 at 400 ug/disc after 18 hrs by disc diffusion assay; type: functional; conditions: ATCC 11778, 18 h, read-out: IZ; procedure, shortened: as §1
# [3] = system: Proteus vulgaris; assay: Antibacterial activity against Proteus vulgaris NCTC 4635 at 400 ug/disc after 18 hrs by disc diffusion assay; type: functional, organism-based; procedure, shortened: as §1
# [4] = system: Pseudomonas aeruginosa; assay: Antibacterial activity against Pseudomonas aeruginosa ATCC 27853 at 400 ug/disc after 18 hrs by disc diffusion assay; type: functional, organism-based; procedure, shortened: as §1
# [5] = system: Staphylococcus aureus; assay: Antibacterial activity against Staphylococcus aureus ATCC 6538 at 400 ug/disc after 18 hrs by disc diffusion assay; type: functional; conditions: ATCC 6538, 18 h, read-out: IZ; procedure, shortened: as §1
# [6] = system: Micrococcus luteus; assay: Antibacterial activity against Micrococcus luteus ATCC 9341 at 400 ug/disc after 18 hrs by disc diffusion assay; type: functional; conditions: for zone of inhibition at 400 µg/disc: ATCC 9341, 18 h, read-out: IZ; procedure, shortened: as §1
# [7] = system: Staphylococcus aureus; assay: Antibacterial activity against Staphylococcus aureus ATCC 6538 after 18 hrs by serial agar dilution method; type: functional; conditions: ATCC 6538, 18 h
# Procedure, shortened: (§2)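 MIC by twofold serial agar dilution in Mueller–Hinton II agar per CLSI, run only for compounds that gave an inhibition zone in disc assay. Compounds dissolved in DMSO, tested at 3.125–400 µg/ml in agar. Final inoculum 10^4 CFU/ml. […] DMSO control included.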
# [8] = system: Staphylococcus epidermidis; assay: Antibacterial activity against Staphylococcus epidermidis ATCC 12228 after 18 hrs by serial agar dilution method; type: functional; conditions: ATCC 12228, 18 h; procedure, shortened: as §2
# [9] = system: Bacillus subtilis; assay: Antibacterial activity against Bacillus subtilis ATCC 6633 at 400 ug/disc after 18 hrs by disc diffusion assay; type: functional; conditions: ATCC 6633, 18 h, read-out: IZ; procedure, shortened: as §1
# [10] = system: Micrococcus luteus; assay: Antibacterial activity against Micrococcus luteus ATCC 10240 at 400 ug/disc after 18 hrs by disc diffusion assay; type: functional; conditions: ATCC 10240, 18 h, read-out: IZ; procedure, shortened: as §1
# [11] = system: Escherichia coli; assay: Antibacterial activity against Escherichia coli ATCC 10538 at 400 ug/disc after 18 hrs by disc diffusion assay; type: functional, organism-based; procedure, shortened: as §1
# [12] = system: Escherichia coli; assay: Antibacterial activity against Escherichia coli NCTC 8196 at 400 ug/disc after 18 hrs by disc diffusion assay; type: functional, organism-based; procedure, shortened: as §1
# [13] = system: Staphylococcus aureus; assay: Antibacterial activity against Staphylococcus aureus NCTC 4163 at 400 ug/disc after 18 hrs by disc diffusion assay; type: functional; conditions: NCTC 4163, 18 h, read-out: IZ; procedure, shortened: as §1
# [14] = system: Micrococcus luteus; assay: Antibacterial activity against Micrococcus luteus ATCC 10240 after 18 hrs by serial agar dilution method; type: functional; conditions: ATCC 10240, 18 h; procedure, shortened: as §2
# [15] = system: Staphylococcus aureus; assay: Antibacterial activity against Staphylococcus aureus ATCC 25923 at 400 ug/disc after 18 hrs by disc diffusion assay; type: functional; conditions: ATCC 25923, 18 h, read-out: IZ; procedure, shortened: as §1
# [16] = system: Enterococcus hirae; assay: Antibacterial activity against Enterococcus hirae ATCC 10541 after 18 hrs by serial agar dilution method; type: functional; conditions: ATCC 10541, 18 h
# Procedure, shortened: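 Twofold serial agar dilution MIC in Mueller–Hinton II agar (CLSI), run only for compounds that gave an inhibition zone in disc assay. DMSO solutions tested at 3.125–400 µg/ml in agar. Final inoculum 10^5 CFU/ml. Read after 18 h at 35 °C. DMSO control included.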
# [17] = system: Candida albicans; assay: Antifungal activity against Candida albicans ATCC 10231 at 400 ug/disc after 24 hrs by disc diffusion assay; type: functional
# Procedure, shortened: (§3)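 Disc diffusion on RPMI agar with 2% glucose per CLSI guidelines. Discs 9 mm filter paper, loaded from ethanol solution with 400 µg compound, dried before placing on the agar. Inhibition zone diameter read after incubation at 35 °C. Fluconazole control at 25 µg per disc.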
# [18] = system: Staphylococcus aureus; assay: Antibacterial activity against Staphylococcus aureus ATCC 29213 after 18 hrs by serial agar dilution method; type: functional; conditions: ATCC 29213, 18 h; procedure, shortened: as §2
# [19] = system: Staphylococcus aureus; assay: Antibacterial activity against Staphylococcus aureus ATCC 29213 at 400 ug/disc after 18 hrs by disc diffusion assay; type: functional; conditions: ATCC 29213, 18 h, read-out: IZ; procedure, shortened: as §1
# [20] = system: Staphylococcus epidermidis; assay: Antibacterial activity against Staphylococcus epidermidis ATCC 12228 at 400 ug/disc after 18 hrs by disc diffusion assay; type: functional; conditions: for zone of inhibition at 400 µg/disc: ATCC 12228, 18 h, read-out: IZ; procedure, shortened: as §1
# [21] = system: Candida albicans; assay: Antifungal activity against Candida albicans ATCC 90028 at 400 ug/disc after 24 hrs by disc diffusion assay; type: functional; procedure, shortened: as §3
# [22] = system: Enterococcus hirae; assay: Antibacterial activity against Enterococcus hirae ATCC 10541 at 400 ug/disc after 18 hrs by disc diffusion assay; type: functional; procedure, shortened: as §1
# [23] = system: Bacillus cereus; assay: Antibacterial activity against Bacillus cereus ATCC 11778 after 18 hrs by serial agar dilution method; type: functional; conditions: ATCC 11778, 18 h; procedure, shortened: as §2
# [24] = system: Bordetella bronchiseptica; assay: Antibacterial activity against Bordetella bronchiseptica ATCC 4617 at 400 ug/disc after 18 hrs by disc diffusion assay; type: functional, organism-based; procedure, shortened: as §1
# [25] = system: Staphylococcus aureus; assay: Antibacterial activity against Staphylococcus aureus NCTC 4163 after 18 hrs by serial agar dilution method; type: functional; conditions: NCTC 4163, 18 h; procedure, shortened: as §2
# [26] = system: Staphylococcus aureus; assay: Antibacterial activity against Staphylococcus aureus ATCC 25923 after 18 hrs by serial agar dilution method; type: functional; conditions: ATCC 25923, 18 h; procedure, shortened: as §2
# [27] = system: Micrococcus luteus; assay: Antibacterial activity against Micrococcus luteus ATCC 9341 after 18 hrs by serial agar dilution method; type: functional; conditions: ATCC 9341, 18 h; procedure, shortened: as §2
# [28] = system: Bacillus subtilis; assay: Antibacterial activity against Bacillus subtilis ATCC 6633 after 18 hrs by serial agar dilution method; type: functional; conditions: ATCC 6633, 18 h; procedure, shortened: as §2
# [29] = system: Pseudomonas aeruginosa; assay: Antibacterial activity against Pseudomonas aeruginosa NCTC 6749 at 400 ug/disc after 18 hrs by disc diffusion assay; type: functional, organism-based; procedure, shortened: as §1
# [30] = system: Candida parapsilosis; assay: Antifungal activity against Candida parapsilosis ATCC 22019 at 400 ug/disc after 24 hrs by disc diffusion assay; type: functional; procedure, shortened: as §3
# [31] = system: Escherichia coli; assay: Antibacterial activity against Escherichia coli ATCC 25922 at 400 ug/disc after 18 hrs by disc diffusion assay; type: functional, organism-based; procedure, shortened: as §1
SMILES,Activity [1],zone of inhibition at 400 µg/disc [2],Activity [3],Activity [4],zone of inhibition at 400 µg/disc [5],MIC [7],MIC [8],zone of inhibition at 400 µg/disc [9],zone of inhibition at 400 µg/disc [10],Activity [11],Activity [12],zone of inhibition at 400 µg/disc [13],MIC [14],zone of inhibition at 400 µg/disc [15],MIC [16],Activity [17],MIC [18],zone of inhibition at 400 µg/disc [19],Activity [21],Activity [22],other results
C=CCOC(=O)[C@@H](C)[C@H](OC)[C@H](C)[C@H]1O[C@@]2(CC[C@@](C)([C@H]3CC[C@@](CC)([C@@H]4O[C@@H]([C@H]5O[C@@](O)(CO)[C@H](C)C[C@@H]5C)C[C@@H]4C)O3)O2)C[C@H](O)[C@H]1C,inactive,14 mm,inactive,inactive,13 mm,100 mg/L,100 mg/L,15 mm,11 mm,inactive,inactive,13 mm,50 mg/L,11 mm,> 400 mg/L,inactive,100 mg/L,13 mm,inactive,inactive,Activity [6]: inactive; Activity [20]: inactive; MIC [23]: 12.5 mg/L; Activity [24]: inactive; MIC [25]: 100 mg/L; MIC [26]: 100 mg/L; MIC [27]: 100 mg/L; MIC [28]: 12.5 mg/L; Activity [29]: inactive; Activity [30]: inactive; Activity [31]: inactive
CC[C@@]1([C@@H]2O[C@@H]([C@H]3O[C@@](O)(CO)[C@H](C)C[C@@H]3C)C[C@@H]2C)CC[C@H]([C@]2(C)CC[C@]3(C[C@H](O)[C@@H](C)[C@@H]([C@@H](C)[C@@H](OC)[C@H](C)C(=O)OCCOCCOCCOC)O3)O2)O1,inactive,19 mm,inactive,inactive,17 mm,100 mg/L,100 mg/L,20 mm,13 mm,inactive,inactive,19 mm,50 mg/L,19 mm,> 400 mg/L,inactive,50 mg/L,17 mm,inactive,inactive,zone of inhibition at 400 µg/disc [6]: 11 mm; zone of inhibition at 400 µg/disc [20]: 13 mm; MIC [23]: 50 mg/L; Activity [24]: inactive; MIC [25]: 100 mg/L; MIC [26]: 50 mg/L; MIC [27]: 200 mg/L; MIC [28]: 25 mg/L; Activity [29]: inactive; Activity [30]: inactive; Activity [31]: inactive
CC[C@@]1([C@@H]2O[C@@H]([C@H]3O[C@@](O)(CO)[C@H](C)C[C@@H]3C)C[C@@H]2C)CC[C@H]([C@]2(C)CC[C@]3(C[C@H](O)[C@@H](C)[C@@H]([C@@H](C)[C@@H](OC)[C@H](C)C(=O)O)O3)O2)O1 [MONENSIN],inactive,18 mm,inactive,inactive,20 mm,2 mg/L,2 mg/L,22 mm,12 mm,inactive,inactive,22 mm,2 mg/L,22 mm,12.5 mg/L,inactive,1 mg/L,18 mm,inactive,inactive,zone of inhibition at 400 µg/disc [6]: 12 mm; zone of inhibition at 400 µg/disc [20]: 15 mm; MIC [23]: 2 mg/L; Activity [24]: inactive; MIC [25]: 2 mg/L; MIC [26]: 1 mg/L; MIC [27]: 4 mg/L; MIC [28]: 1 mg/L; Activity [29]: inactive; Activity [30]: inactive; Activity [31]: inactive
